# GAA850 FXN act = frataxin GAA850 promoter activation. AID 540364. activation, % at 6 µM. hit rate 0.56% among 360,000. HEK293 lucGAA850 FXN promoter luciferase reporter, 24 h; percent of 10 µM SAHA response;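 active = activation above the average of all compounds screened plus 3 SD, cutoff fixed separately per campaign, cut at about 7.5% in these data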;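 also: 0% = DMSO wells and 100% = 10 µM SAHA wells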
# MC4R ag barr = agonists of human melanocortin 4 receptor (MC4R) beta-arrestin; P32245; U2OS MC4R beta-arrestin complementation, luminescence; percent of melanotan II response, DMSO zero; activation, % at 8.9 µM; hit rate 0.98% among 360,000; AID 540308;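 active = activation above a per-plate cutoff, the mean activation of sample wells on that plate plus 3 SD, cut at about 8% in these data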
# MC4R antagonist = antagonists of human melanocortin 4 receptor (MC4R) | P32245 | MC4R-expressing cells, MTII-stimulated cAMP, LANCE TR-FRET | inhibition, % at 6.5 µM | hit rate 0.48% among 360,000;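 active = inhibition above its plate's cutoff, the mean of tested wells on that plate plus 3 SD, cut at about 29% in these data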;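 also: 0% = Melanotan II alone and 100% = Melanotan II plus saturating MCL0020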
#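 System: U2OS cells stably expressing human melanocortin 4 receptor (MC4R). Reagent: Melanotan II challenge after compound preincubation. Doses: 6.5 µM. Times: 30-min compound, 1-h challenge, 1-h detection, room temperature. Measured by: TR-FRET with Eu-cAMP and labeled anti-cAMP, 671 nm. Replicates: singlicate.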
# m5-HT2A agonist = mouse HTR2A agonism via beta-arrestin recruitment | CHO-K1 mHTR2A beta-arrestin complementation, luminescence; percent of 30 µM serotonin response | AID 624169 | P35363 | hit rate 0.66% among 360,000 | activation, % at 7.6 µM;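 active = activation above a run cutoff, the mean activation of all tested compounds plus 3 SD, cut at about 14% in these data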;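 also: 0% = plate median of compound wells and 100% = 30 µM serotonin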
# AHR activator = activates the human aryl hydrocarbon receptor. P35869. AHR-responsive luciferase reporter cells, luminescence. activation, % at 5 µM. hit rate 2.5% among 320,000; in the data active = activation above about 47%;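 also: 0% = vehicle wells and 100% = reference agonist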
# Target sequence (P35869 whole entry, looked up): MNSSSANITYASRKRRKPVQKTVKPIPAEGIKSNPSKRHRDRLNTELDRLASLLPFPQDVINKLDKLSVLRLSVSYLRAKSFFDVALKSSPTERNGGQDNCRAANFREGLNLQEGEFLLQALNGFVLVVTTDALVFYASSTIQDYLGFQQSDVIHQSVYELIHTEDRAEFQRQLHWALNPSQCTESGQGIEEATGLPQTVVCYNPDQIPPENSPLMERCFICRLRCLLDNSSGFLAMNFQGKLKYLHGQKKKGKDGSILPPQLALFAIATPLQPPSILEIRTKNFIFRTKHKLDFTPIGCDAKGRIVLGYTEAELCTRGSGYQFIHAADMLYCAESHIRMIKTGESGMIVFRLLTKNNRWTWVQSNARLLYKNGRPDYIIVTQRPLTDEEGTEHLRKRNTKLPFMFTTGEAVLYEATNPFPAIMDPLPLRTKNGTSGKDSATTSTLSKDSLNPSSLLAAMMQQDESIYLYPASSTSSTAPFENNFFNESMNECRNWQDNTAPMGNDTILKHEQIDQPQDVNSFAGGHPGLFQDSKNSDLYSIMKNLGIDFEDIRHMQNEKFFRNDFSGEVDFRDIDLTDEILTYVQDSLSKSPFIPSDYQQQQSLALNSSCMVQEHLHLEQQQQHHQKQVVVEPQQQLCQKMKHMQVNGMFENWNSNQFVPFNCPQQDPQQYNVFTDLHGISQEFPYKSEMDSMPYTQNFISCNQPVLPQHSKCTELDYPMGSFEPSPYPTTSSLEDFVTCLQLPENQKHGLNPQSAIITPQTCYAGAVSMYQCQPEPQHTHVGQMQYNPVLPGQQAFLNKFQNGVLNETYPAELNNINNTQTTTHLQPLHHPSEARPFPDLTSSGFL
# MOR ag counter = counter-screen for mouse HTR2A agonists: human mu opioid receptor agonists | U2OS OPRM1 beta-arrestin PathHunter, luminescence; DMSO 0%, DAMGO 9.3 µM 100% | activation, % at 9.3 µM | AID 624380 | shares compounds with m5-HT2A agonist | hit rate 5.3% among 2,300;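 active = mean activation above the mean of DMSO-only wells plus 3 SD, cut at about 0.5% in these data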
# HTR2A ag conf = mouse HTR2A agonism confirmed; activation, % at 7.6 µM; CHO-K1 PathHunter beta-arrestin recruitment, luminescence; DMSO 0%, 30 µM serotonin 100%; shares compounds with m5-HT2A agonist; hit rate 19% among 2,300; AID 624381;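 active = mean activation across triplicates above the hit threshold derived in the original primary screen, cut at about 15% in these data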
# The depositor's hits bear a star; . = not tested or not shown. An excerpt weighted towards active compounds, which were near 4.7% of everything screened.
SMILES,GAA850 FXN act,MC4R ag barr,MC4R antagonist,m5-HT2A agonist,AHR activator,MOR ag counter,HTR2A ag conf
Cn1c(=O)c2c(nc(SCCN3CCOCC3)n2Cc2ccccc2Cl)n(C)c1=O,1,-2,8,-1,1,.,.
CC1CCCN(C(=O)c2ccc3c(c2)OCO3)C1 (stereo not drawn),3,1,-4,-6,-1,.,.
COc1cc(C(=O)OCC(=O)NC2CCCCC2)cc(OC)c1OC,-1,0,-4,2,2,.,.
O=C(Nc1ccc(F)cc1)C(c1cccc(F)c1)N1CCN(CC(=O)N2CCCC2)CC1 (stereo not drawn),.,.,.,-2,.,.,.
Cc1cc(C)n(/N=C/c2c[nH]c3ccccc23)c(=O)c1C#N,-5,-1,2,-4,3,.,.
c1ccc2c(c1)oc1c(NCc3ccc4c(c3)OCO4)ncnc12,1,-1,-1,-3,6,.,.
COc1ccc(COC(=O)C2=C(C)NC(=O)NC2c2cccc(Br)c2)cc1 (stereo not drawn),0,1,13,16*,10,0,16*
Cc1ccccc1N/C(=N/S(=O)(=O)c1ccccc1)c1ccc(F)cc1,1,2,20,4,0,.,.
CC1CCN(Cc2nnnn2CCCC(=O)NCCc2cnn(C)c2)CC1,1,1,7,16*,-1,-1,-5
COc1ccc(N(C)C(=O)c2ccc(NC(=O)CCS(=O)(=O)c3cccs3)cc2)cc1,1,0,4,15*,2,-1,-1
Cc1cc(C)nc(NC(=O)c2ccc3c(c2)OCO3)c1,.,.,.,.,8,.,.
CCc1nnc(NC(=O)CSc2nc3cccnc3n2C2CCCCC2)s1,-1,0,8,2,2,.,.
CCC(C(=O)O)n1cnc2scc(-c3ccc(C)c(C)c3)c2c1=O (stereo not drawn),1,1,19,24*,3,0,-2
CC(=O)Nc1ccc(SCCN2CC[C@@H](C)CCC2=O)cc1,0,0,10,7,3,.,.
CCOC(=O)CC1C(=O)NCCN1C(=S)NC(=O)c1ccccc1OC (stereo not drawn),3,0,2,16*,8,-1,-3
O=C(/C=C/c1cccs1)Nc1sc2c(c1C(=O)O)CCCC2,0,-3,5,-5,10,.,.
CCN(CC)CCn1c(NC(=O)c2ccc(C)cc2)nc2ccccc21,2,1,12,25*,29,.,8
COc1ccc(CN2CCN(c3ccccn3)CC2)c(OC)c1,1,-2,8,40*,46,0,82*
CCN(CC(=O)NC1CC1)S(=O)(=O)c1ccc(C)cc1,3,0,-2,15*,0,-1,-5
C[C@H](CO)N1C[C@H](C)[C@@H](CN(C)C(=O)Nc2ccc(C(F)(F)F)cc2)Oc2ccc(NC(=O)Cn3cnnn3)cc2C1=O,0,0,-3,-5,-1,.,.
O=C(Nc1ccccc1)C(O)C(O)C(=O)Nc1ccccc1 (stereo not drawn),2,2,3,24*,-1,-1,-3
CCS(=O)(=O)C1=NN2C(=N)/C(=C\c3ccc(SCc4ccco4)o3)C(=O)N=C2S1,0,5,-11,18*,.,2.2*,13
O=C(O)C1C2CCC(C2)C1C(=O)Nc1ccccc1 (stereo not drawn),2,-1,9,3,-2,.,.
COc1ccc(NC(=S)N(CCCN2CCCC2)Cc2cccs2)cc1,2,-3,-5,1,-1,.,.
O=C(CCC(=O)c1ccccc1)NCCc1c[nH]c2ccccc12,0,-2,-8,21*,2,-1,11
SMILES,GAA850 FXN act,MC4R ag barr,MC4R antagonist,m5-HT2A agonist,AHR activator,MOR ag counter,HTR2A ag conf
Cc1nn(-c2ccccc2)c(C)c1NC(=O)COc1cc(F)ccc1[N+](=O)[O-],-1,-2,2,5,4,.,.
c1ccc(C2=Nc3ccccc3OC2)cc1,1,-2,8,-1,21,.,.
CCc1ccc(CN(C(=O)c2oc3ccccc3c2C)C2CCS(=O)(=O)C2)cc1 (stereo not drawn),-1,2,1,15*,3,0,-3
Cc1ccc(/C=N/c2sc3c(c2C#N)CCCCC3)o1,2,-1,-5,16*,2,0,16*
COc1ccc(C(C(=O)NC2CCCC2)N(Cc2ccccc2)C(=O)c2snc(C(N)=O)c2N)cc1OC (stereo not drawn),-4,0,1,16*,-1,-1,-1
CCN1CCSc2ccc(C(=O)NCc3cc(Br)ccc3OC)cc21,2,-2,-1,9,15,.,.
O=C(NC1CCCC1)C(c1ccncc1)N(C(=O)c1csnn1)c1ccc(F)cc1 (stereo not drawn),1,-1,7,9,0,.,.
O=C(NS(=O)(=O)c1ccc(Cl)cc1)c1ccccc1,2,-2,14,15*,0,0,0
O=C(NC1CC1)c1cc(=S)[nH]c2ccccc12,-1,-2,0,-4,2,.,.
CC(NC(=O)c1ccc(S(=O)(=O)Nc2ccccc2Cl)cc1)c1ccncc1 (stereo not drawn),0,0,1,3,0,.,.
O=C1COc2ccc(C(=O)COC(=O)c3nc(Cl)ccc3Cl)cc2N1,3,0,5,7,.,.,.
COCCCNC(=O)CN1C(=O)CSc2ncccc21,0,0,3,18*,-1,-1,-4
CC[C@]1(C(=O)OC)[C@H]2C(=O)N(Cc3ccccc3)C(=O)[C@H]2[C@H]2CN(C)C(=NCc3ccccc3)N21,-1,3,3,21*,.,0,-2
CCC(c1nnnn1-c1ccc2c(c1)OCCO2)N1CCN(CC)CC1 (stereo not drawn),.,.,.,2,.,.,.
CCC(=O)c1ccc(OCC(O)CN2CCN(c3ccccn3)CC2)cc1 (stereo not drawn),-1,1,-1,29*,-1,0,100*
CCOc1ccccc1NC(=O)CN(c1ccc(C)cc1)S(=O)(=O)c1c(C)noc1C,-2,-2,3,-1,3,.,.
c1ccc2c(c1)ccc1nnc(-c3ccc4c(c3)OCO4)n12,2,1,-2,18*,5,0,0

# Source: PubChem BioAssay (The Scripps Research Institute Molecular Screening Center)
